What is called IC50 is the concentration at which inhibition is half-maximal. By IC90 is commonly meant the concentration at which the effect reaches the 90% level.

The test system of the first assay is KB. Description: Antiviral activity was estimated by HSV-1 ELISA method. As to conditions: Homo sapiens. Format: functional, cell-based. The gist of the method:
(§1)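 HSV-1 S-148 strain was assayed by enzyme immunoassay (ELISA) in quadruplicate wells. The reported value is the average IC50, taken from linear regression of percent inhibition against log drug concentration. Acyclovir served as the positive control, and sets were rejected if it deviated more than 1.5 standard deviations from its mean.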
Take `Nc1nnc(O)c2c1ccn2C1CCC(CO)O1` (stereo unspecified): the IC50 was more than 100 µM.

Regarding `Nc1nnc(O)c2c1ccn2[C@@H]1O[C@H](CO)[C@@H](O)[C@H]1O`, the IC50 is 90 µM.

With `Nc1n[nH]c(=O)c2c1c(Br)cn2[C@@H]1O[C@H](CO)[C@@H](O)[C@@H]1O`, the half-maximal inhibitory concentration (IC50) is 20 µM.

In the case of `Nc1nnc(O)c2c1ccn2[C@@H]1O[C@H](CO)[C@@H](O)[C@@H]1O`, the IC50 was 90 µM.

For the molecule `Nc1n[nH]c(=O)c2c1c(Br)cn2[C@@H]1O[C@H](CO)[C@@H](O)[C@H]1O`, the IC50 is 2 µM.

In the case of `Nc1n[nH]c(=O)c2c1ccn2[C@H]1C[C@H](O)[C@@H](CO)O1`, the IC50 was 128 µM.

Take `Nc1nnc(O)c2c1c(Br)cn2C1CCC(CO)O1` (stereo unspecified): the IC50 was 27 µM.

Take `Nc1nnc(O)c2c1c(I)cn2C1O[C@H](CO)[C@@H](O)[C@H]1O` (stereo partly specified): the IC50 was 4.5 µM.

As for `Nc1nnc(O)c2c1c(Cl)cn2C1O[C@H](CO)[C@@H](O)[C@H]1O` (stereo partly specified), the IC50 was 6.8 µM.

The test system of another assay is L1210. Description: Cytotoxicity in L1210 cell culture(cell proliferation inhibited by 50%). Format: functional, cell-based. The conditions noted are these: Mus musculus. The gist of the method: (§2)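 L1210 cells were grown in static suspension in Fischer's medium with 10% heat-inactivated horse serum. Cells were counted at 0, 48 and 96 h across a range of compound concentrations. Growth rate is the ratio of control to treated population-doubling time; the 48–96 h rate was used if growth slowed. IC50 is the concentration giving 50% of control growth rate; highest concentration tested was 100 μM.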
On to `Nc1nnc(O)c2c1c(Br)cn2COC(CO)CO`, for which the IC50 was more than 100 µM.

The molecule `Nc1n[nH]c(=O)c2c1ccn2[C@H]1C[C@H](O)[C@@H](CO)O1` registered an IC50 of more than 100 µM.

For a further assay, the system named is HFF. In words: Cytotoxicity in HFF cells was estimated by the visual scoring of cells not affected by virus infection in the plaque reduction assay. As to conditions: Homo sapiens.
`Nc1nnc(O)c2c1ccn2C1CCC(CO)O1` (stereo unspecified): the IC50 was more than 100 µM.

Turning to `Nc1nnc(O)c2c1ccn2COC(CO)CO`, the IC50 was more than 100 µM.

For `Nc1nnc(O)c2c1c(Br)cn2COC(CO)CO`, the half-inhibitory concentration (IC50) was more than 100 µM.

As to `Nc1nnc(O)c2c1ccn2[C@@H]1O[C@H](CO)[C@@H](O)[C@H]1O`, the IC50 is more than 100 µM.

For the molecule `Nc1n[nH]c(=O)c2c1c(Br)cn2[C@@H]1O[C@H](CO)[C@@H](O)[C@@H]1O`, the IC50 is 32 µM.

On to `Nc1nnc(O)c2c1ccn2[C@@H]1O[C@H](CO)[C@@H](O)[C@@H]1O`, for which the IC50 was more than 100 µM.

Turning to `Nc1n[nH]c(=O)c2c1ccn2[C@H]1C[C@H](O)[C@@H](CO)O1`, the IC50 was more than 100 µM.

Turning to `Nc1nnc(O)c2c1c(Br)cn2C1CCC(CO)O1` (stereo unspecified), the IC50 is 32 µM.

A further assay deals with L1210. In words: The in vitro cytotoxicity against L1210 cells was evaluated. The conditions noted are these: Mus musculus. Format: functional, cell-based. The essentials: as §2
`Nc1nnc(O)c2c1ccn2C1CCC(CO)O1` (stereo unspecified) had an IC50 of more than 100 µM.

`Nc1n[nH]c(=O)c2c1c(Br)cn2[C@@H]1O[C@H](CO)[C@@H](O)[C@@H]1O`: the IC50 came to 18 µM.

`Nc1nnc(O)c2c1ccn2[C@@H]1O[C@H](CO)[C@@H](O)[C@@H]1O` yielded an IC50 of 100 µM.

For `Nc1nnc(O)c2c1c(Br)cn2C1CCC(CO)O1` (stereo unspecified), the midpoint of inhibition, the IC50, lay at 38 µM.

As to `Nc1nnc(O)c2c1c(I)cn2C1O[C@H](CO)[C@@H](O)[C@H]1O` (stereo partly specified), the half-maximal inhibitory concentration (IC50) stood at 0.02 µM.

The test system of a further assay is KB. Description: Antiviral activity was estimated by HSV-1 ELISA method. Format: functional, cell-based. As to conditions: Homo sapiens. The essentials: as §1
For `Nc1nnc(O)c2c1c(Br)cn2COC(CO)CO`, the IC50 was more than 100 µM.

The next assay deals with HFF. In words: Antiviral activity was determined by the HCMV plaque assay using HFF cells. As to conditions: Homo sapiens. Format: functional, cell-based. The gist of the method: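 HCMV Towne strain (plaque-purified isolate Po) on HFF monolayers grown in MEM with Earle's salts and 10% FBS. Inoculum held approximately 50 PFU. Compounds were dissolved in the overlay medium and plaques counted. IC50 came from linear regression of percent inhibition against log concentration. Ganciclovir was the positive control.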
In the case of `Nc1nnc(O)c2c1ccn2C1CCC(CO)O1` (stereo unspecified), the IC50 is more than 100 µM.

`Nc1nnc(O)c2c1ccn2COC(CO)CO` had an IC50 of more than 100 µM.

`Nc1nnc(O)c2c1c(Br)cn2COC(CO)CO` had an IC50 of more than 100 µM.

In turn, `Nc1n[nH]c(=O)c2c1c(Br)cn2[C@@H]1O[C@H](CO)[C@@H](O)[C@@H]1O` returned an IC50 of 2.7 µM.

For `Nc1nnc(O)c2c1ccn2[C@@H]1O[C@H](CO)[C@@H](O)[C@@H]1O`, the IC50 is more than 100 µM.

Turning to `Nc1n[nH]c(=O)c2c1c(Br)cn2[C@@H]1O[C@H](CO)[C@@H](O)[C@H]1O`, the IC50 came to 0.1 µM.

In the case of `Nc1n[nH]c(=O)c2c1ccn2[C@H]1C[C@H](O)[C@@H](CO)O1`, the IC50 was more than 100 µM.

Regarding `Nc1nnc(O)c2c1c(Br)cn2C1CCC(CO)O1` (stereo unspecified), the IC50 came out at 12 µM.

In turn, `Nc1nnc(O)c2c1c(I)cn2C1O[C@H](CO)[C@@H](O)[C@H]1O` (stereo partly specified) showed an IC50 of 0.4 µM.

`Nc1nnc(O)c2c1c(Cl)cn2C1O[C@H](CO)[C@@H](O)[C@H]1O` (stereo partly specified) came in with an IC50 of 0.2 µM.

Regarding `Nc1nc2c(ncn2COC(CO)CO)c(=O)[nH]1` [GANCICLOVIR], the IC50 amounted to 7.7 µM.

The next assay relates to HFF. Description: Antiviral activity was estimated by the HCMV yield reduction experiments. Format: functional. As to conditions: Homo sapiens. The gist of the method: (§3)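 HCMV Towne strain yield reduction assay. Results are given as IC90, derived by linear regression of percent inhibition against log drug concentration. Ganciclovir was the positive control.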
Turning to `Nc1n[nH]c(=O)c2c1c(Br)cn2[C@@H]1O[C@H](CO)[C@@H](O)[C@@H]1O`, the IC90 is 6.3 µM.

As for `Nc1n[nH]c(=O)c2c1c(Br)cn2[C@@H]1O[C@H](CO)[C@@H](O)[C@H]1O`, the IC90 was 0.04 µM.

Turning to `Nc1nnc(O)c2c1c(Br)cn2C1CCC(CO)O1` (stereo unspecified), the IC90 was 10 µM.

Regarding `Nc1nnc(O)c2c1c(I)cn2C1O[C@H](CO)[C@@H](O)[C@H]1O` (stereo partly specified), the 90% effect concentration (IC90) was 0.02 µM.

For the molecule `Nc1nnc(O)c2c1c(Cl)cn2C1O[C@H](CO)[C@@H](O)[C@H]1O` (stereo partly specified), the IC90 is 0.7 µM.

For another assay, the system named is L1210. Description: cytotoxicity in L1210 cell culture(cell proliferation inhibited by 50%). As to conditions: Mus musculus. Format: functional, cell-based. The essentials: as §2
Regarding `Nc1nnc(O)c2c1ccn2COC(CO)CO`, the IC50 was more than 100 µM.

The subject of another assay is KB. In words: Antiviral activity was estimated by HSV-1 ELISA method (data of single experiment). As to conditions: Homo sapiens. Format: functional, cell-based. The essentials: as §1
Turning to `Nc1nnc(O)c2c1ccn2COC(CO)CO`, the IC50 is more than 100 µM.

As to `Nc1nc2c(ncn2COC(CO)CO)c(=O)[nH]1` [GANCICLOVIR], the IC50 is 3.5 µM.

Another assay relates to HFF. Description: Antiviral activity was estimated by the HCMV yield reduction experiments. Format: functional. As to conditions: Homo sapiens. The gist of the method: as §3
Consider `Nc1nc2c(ncn2COC(CO)CO)c(=O)[nH]1` [GANCICLOVIR], for which the IC90 is 1.8 µM.

For another assay, the system named is KB. Description: Cytotoxicity in KB cells. Format: functional, cell-based. The conditions noted are these: Homo sapiens. The gist of the method: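 KB cells grown in MEM with Hank's salts and 5% FBS. Growth was measured spectrophotometrically by crystal violet staining 2 days after drug treatment, in quadruplicate wells. IC50 was taken from linear regression of percent inhibition against log concentration. 2-Acetylpyridine thiosemicarbazone was the positive control.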
Consider `Nc1nnc(O)c2c1ccn2C1CCC(CO)O1` (stereo unspecified), for which the IC50 is more than 100 µM.

Molecule `Nc1nnc(O)c2c1ccn2COC(CO)CO` displayed an IC50 of more than 100 µM.

As to `Nc1nnc(O)c2c1c(Br)cn2COC(CO)CO`, the IC50 is more than 100 µM.

As to `Nc1n[nH]c(=O)c2c1c(Br)cn2[C@@H]1O[C@H](CO)[C@@H](O)[C@@H]1O`, the half-maximal inhibitory concentration (IC50) was found to be 15 µM.

`Nc1n[nH]c(=O)c2c1ccn2[C@H]1C[C@H](O)[C@@H](CO)O1`: the IC50 is more than 100 µM.

Molecule `Nc1nnc(O)c2c1c(Br)cn2C1CCC(CO)O1` (stereo unspecified) yielded an IC50 of 10 µM.

The record behind these values is ChEMBL document CHEMBL1129959, “Synthesis and antiproliferative and antiviral activity of carbohydrate-modified pyrrolo[2,3-d]pyridazin-7-one nucleosides” (J Med Chem, 1997).
